Assay results from ChEMBL document CHEMBL1134480, “Antiplasmodial activity and cytotoxicity of bis-, tris-, and tetraquinolines with linear or cyclic amino linkers” (J Med Chem, 2001).

How the values were obtained:
[1] = system: MRC5; experiment: Cytotoxicity against MRC-5 cells at concentration 1 uM; assay type: functional; details: Homo sapiens
Procedure, shortened: (§1)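 MRC-5 human embryonic lung diploid cells were seeded at 5000 per well. After 24 h the cells were washed and exposed to 2-fold drug dilutions in RPMI + 5% FCS, with final DMSO below 0.5%. Incubation was 7 days at 37 °C in 5% CO2. Viability was read by MTT absorbance at 540 nm.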

[2] = system: MRC5; experiment: Cytotoxicity against MRC-5 cells at concentration 32 uM; assay type: functional; details: Homo sapiens; procedure, shortened: as §1
[3] = system: MRC5; experiment: Cytotoxicity against MRC-5 cells at concentration 0.5 uM; assay type: functional; details: Homo sapiens; procedure, shortened: as §1
[4] = system: MRC5; experiment: Cytotoxicity against MRC-5 cells at concentration 8 uM; assay type: functional; details: Homo sapiens; procedure, shortened: as §1
[5] = In vitro cytotoxic activity against mouse peritoneal macrophages at a concentration 2 uM; Toxic; assay type: toxicity
[6] = In vitro cytotoxic activity against mouse peritoneal macrophages at a concentration 32 uM; Toxic; assay type: toxicity
[7] = In vitro cytotoxic activity against mouse peritoneal macrophages at a concentration 8 uM; Toxic; assay type: toxicity
[8] = system: Plasmodium falciparum; experiment: In vitro growth inhibition of Plasmodium falciparum FcB1R; assay type: functional, organism-based
Procedure, shortened: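 Asynchronous P. falciparum cultures were grown in human erythrocytes at 0.5% parasitemia and 1% hematocrit. They were exposed to serial drug dilutions, with DMSO ≤0.1%, for 24 h at 37 °C before adding 0.5 µCi [3H]hypoxanthine per well. Inhibition was measured as incorporated radioactivity versus drug-free controls on the same plate. IC50 came from concentration–response curves, reported as mean ± SD of three independent experiments; FcB1R used several experiments.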

[9] = species on record: Mus musculus; experiment: In vitro cytotoxic activity against mouse peritoneal macrophages at a concentration 8 uM; Non-toxic; assay type: functional
[10] = species on record: Mus musculus; experiment: In vitro cytotoxic activity against mouse peritoneal macrophages at a concentration 2 uM; Non-toxic; assay type: functional
[11] = system: Plasmodium falciparum; experiment: In vitro growth inhibition of Plasmodium falciparum W2; assay type: functional, organism-based
[12] = system: Plasmodium falciparum; experiment: (§2) In vitro growth inhibition of Plasmodium falciparum D6; assay type: functional, organism-based
Procedure, shortened: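 Asynchronous P. falciparum cultures in human erythrocytes (0.5% parasitemia, 1% final hematocrit) exposed to serially diluted drug for 24 h at 37 °C, then pulsed with 0.5 µCi [³H]hypoxanthine per well. Inhibition from incorporated radioactivity versus drug-free control on the same plate; IC50 from concentration-response curve; mean ± SD of three independent experiments. DMSO ≤0.1% final.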

[13] = system: Plasmodium falciparum; experiment: In vitro growth inhibition of Plasmodium falciparum F32; assay type: functional, organism-based
[14] = In vitro cytotoxicity against mouse peritoneal macrophages at concentration 32 uM; Toxic; assay type: toxicity
[15] = system: Plasmodium falciparum; experiment: as §2; assay type: functional, organism-based; remark: listed apart in the source

Row | Compound | cytotoxicity at 1 µM [1] [%] | cytotoxicity at 32 µM [2] [%] | cytotoxicity at 0.5 µM [3] [%] | cytotoxicity at 8 µM [4] [%] | Cytotoxicity [5] | Cytotoxicity [6] | Cytotoxicity [7] | IC50 [8] [nM] | Cytotoxicity [9] | Cytotoxicity [10] | IC50 [11] [nM] | IC50 [12] [nM] | IC50 [13] [nM] | Cytotoxicity [14] | IC50 [15] [nM]
1 | O=C(CCCCCCCN1CCCCC1)N1CCN(c2ccnc3cc(Cl)ccc23)CCN(c2ccnc3cc(Cl)ccc23)CC1 | 0 | 91 | 0 | 91 | Toxic | Toxic | Toxic | 81.1 |  |  |  |  |  |  | 
2 | O=C(CNCC(=O)N1CCN(c2ccnc3cc(Cl)ccc23)CCN(c2ccnc3cc(Cl)ccc23)CC1)N1CCN(c2ccnc3cc(Cl)ccc23)CCN(c2ccnc3cc(Cl)ccc23)CC1 | 0 | 0 | 0 | 0 |  |  |  | 103 | Not toxic | Not toxic |  |  |  |  | 
3 | N=C(N)NCCC(=O)N1CCN(c2ccnc3cc(Cl)ccc23)CCN(c2ccnc3cc(Cl)ccc23)CC1 | 0 | 0 | 0 | 0 |  |  |  | > 1000 | Not toxic | Not toxic |  |  |  |  | 
4 | NCCC(=O)N1CCN(c2ccnc3cc(Cl)ccc23)CCN(c2ccnc3cc(Cl)ccc23)CC1 | 0 | 0 | 0 | 0 |  |  |  | > 1000 | Not toxic | Not toxic |  |  |  |  | 
5 | O=C(CCCC(=O)N1CCN(c2ccnc3cc(Cl)ccc23)CCN(c2ccnc3cc(Cl)ccc23)CC1)N1CCN(c2ccnc3cc(Cl)ccc23)CCN(c2ccnc3cc(Cl)ccc23)CC1 | 0 | 0 | 0 | 0 |  |  |  | 18.3 | Not toxic | Not toxic | 29.2 | 18.5 | 17.9 |  | 
6 | O=C(c1ccc(C(=O)N2CCN(c3ccnc4cc(Cl)ccc34)CCN(c3ccnc4cc(Cl)ccc34)CC2)cc1)N1CCN(c2ccnc3cc(Cl)ccc23)CCN(c2ccnc3cc(Cl)ccc23)CC1 | 0 | 0 | 0 | 0 |  |  |  | 266 | Not toxic | Not toxic |  |  |  |  | 
7 | O=C(CCCO)N1CCN(c2ccnc3cc(Cl)ccc23)CCN(c2ccnc3cc(Cl)ccc23)CC1 | 0 | 0 | 0 | 0 |  |  |  | 930 | Not toxic | Not toxic |  |  |  |  | 
8 | O=C(CCCOCc1ccccc1)N1CCN(c2ccnc3cc(Cl)ccc23)CCN(c2ccnc3cc(Cl)ccc23)CC1 | 0 | 14 | 0 | 0 |  |  |  | 1000 | Not toxic | Not toxic |  |  |  | Toxic | 
9 | O=C(CCCC(=O)N1CCN(c2ccnc3cc(Cl)ccc23)CCN(c2ccnc3cc(Cl)ccc23)CC1)N1CCNCCNCC1 | 0 | 0 | 0 | 0 |  |  |  | > 1000 | Not toxic | Not toxic |  |  |  |  | 
10 | O=C(CCCCN1CCCCC1)N1CCN(c2ccnc3cc(Cl)ccc23)CCN(c2ccnc3cc(Cl)ccc23)CC1 | 0 | 92 | 0 | 92 |  | Toxic | Toxic | 132 |  | Not toxic |  |  |  |  | 
11 | Clc1ccc2c(NCCN(CCNc3ccnc4cc(Cl)ccc34)Cc3ccnc4ccccc34)ccnc2c1 | 0 | 0 | 0 | 0 |  |  |  | > 1000 | Not toxic | Not toxic |  |  |  |  | 
12 | Clc1ccc2c(N3CCNCCNCC3)ccnc2c1 | 0 | 0 | 0 | 0 |  |  |  | > 1000 | Not toxic | Not toxic |  |  |  |  | 
13 | CC(C)(C)OC(=O)NCCC(=O)N1CCN(c2ccnc3cc(Cl)ccc23)CCN(c2ccnc3cc(Cl)ccc23)CC1 | 0 | 100 | 0 | 0 |  |  |  | > 1000 | Not toxic | Not toxic |  |  |  | Toxic | 
14 | O=C(CCC(=O)N1CCN(c2ccnc3cc(Cl)ccc23)CCN(c2ccnc3cc(Cl)ccc23)CC1)N1CCN(c2ccnc3cc(Cl)ccc23)CCN(c2ccnc3cc(Cl)ccc23)CC1 | 0 | 0 | 0 | 0 |  |  |  | 38.1 | Not toxic | Not toxic | 29.5 |  | 23.7 |  | 21.9
15 | CC(NC(=O)OC(C)(C)C)C(=O)N1CCN(c2ccnc3cc(Cl)ccc23)CCN(c2ccnc3cc(Cl)ccc23)CC1 (configuration not stated) | 0 | 0 | 0 | 0 |  |  |  | 463 | Not toxic | Not toxic |  |  |  |  | 
16 | O=C(CCCCCCCCCCCN1CCCCC1)N1CCN(c2ccnc3cc(Cl)ccc23)CCN(c2ccnc3cc(Cl)ccc23)CC1 | 11 | 89 | 0 | 92 | Toxic | Toxic | Toxic | 109 |  |  |  |  |  |  | 
17 | NCCN(CCNc1ccnc2cc(Cl)ccc12)CCNc1ccnc2cc(Cl)ccc12 | 0 | 51 | 0 | 0 |  |  |  | 606 | Not toxic | Not toxic |  |  |  |  | 
18 | O=C(CCCCCCCC(=O)N1CCN(c2ccnc3cc(Cl)ccc23)CCN(c2ccnc3cc(Cl)ccc23)CC1)N1CCN(c2ccnc3cc(Cl)ccc23)CCN(c2ccnc3cc(Cl)ccc23)CC1 | 0 | 0 | 0 | 0 |  | Toxic |  | 22.6 | Not toxic | Not toxic | 67.2 |  | 46.3 |  | 41.7
19 | O=C(CCCC(=O)N1CCN(c2ccnc3cc(Cl)ccc23)CCN(c2ccnc3cc(Cl)ccc23)CC1)N1CCNCCN(c2ccnc3cc(Cl)ccc23)CC1 | 0 | 0 | 0 | 0 |  |  |  | 275 | Not toxic | Not toxic |  |  |  |  | 
20 | O=C(O)CCCC(=O)N1CCN(c2ccnc3cc(Cl)ccc23)CCN(c2ccnc3cc(Cl)ccc23)CC1 | 0 | 0 | 0 | 0 |  |  |  | 940 | Not toxic | Not toxic |  |  |  |  | 
21 | O=C(O)CCC(=O)N1CCN(c2ccnc3cc(Cl)ccc23)CCN(c2ccnc3cc(Cl)ccc23)CC1 | 1 | 0 | 0 | 0 |  |  |  | > 1000 | Not toxic | Not toxic |  |  |  |  | 
22 | CC(N)C(=O)N1CCN(c2ccnc3cc(Cl)ccc23)CCN(c2ccnc3cc(Cl)ccc23)CC1 (configuration not stated) | 0 | 88 | 0 | 0 |  | Toxic | Toxic | 228 |  | Not toxic |  |  |  |  | 
23 | O=C(CCCCCCCCCCC(=O)N1CCN(c2ccnc3cc(Cl)ccc23)CCN(c2ccnc3cc(Cl)ccc23)CC1)N1CCN(c2ccnc3cc(Cl)ccc23)CCN(c2ccnc3cc(Cl)ccc23)CC1 | 0 | 0 | 0 | 0 |  |  |  | 79.1 | Not toxic | Not toxic | 180 |  | 133 |  | 123
24 | NC(=O)CCC(=O)N1CCN(c2ccnc3cc(Cl)ccc23)CCN(c2ccnc3cc(Cl)ccc23)CC1 | 0 | 0 | 0 | 0 |  |  |  | 980 | Not toxic | Not toxic |  |  |  |  | 
